Test results reported in the array DNA melting data of Ke et al. (doi:10.1101/2024.01.08.574731).

Tests used:
[1] = melting temperature; fluorescence melt of hairpins on a sequencing array, two-state fit, raised by 9.35 °C to match UV melts; conditions: sodium 0.088 M
Outline: (§1)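 Melting temperature and folding enthalpy were obtained by bootstrapped two-state fitting. Fits used Cy3 fluorescence of library hairpins with annealed Cy3 and quencher oligos on a sequenced MiSeq flow cell, imaged in 50 mM Na-HEPES pH 8.0, 25 mM NaCl in 2.5 °C steps up to 60 °C and normalised to pre-quench Cy3 and control constructs. Four replicates were combined by inverse-variance weighting, and fitted temperatures were raised by 9.35 °C to match UV melts.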

[2] = folding enthalpy; higher = less favourable; fluorescence melt of hairpins on a sequencing array, two-state fit; conditions: sodium 0.088 M
Outline: as §1

GAGAACGAAAGTTGCTC ((((((....))).)))
Tm [1]: 33.6 °C | folding enthalpy [2]: -15.7 kcal/mol

GAGAACGGAAACATTCTC (((((.(....).)))))
Tm [1]: 30.1 °C | folding enthalpy [2]: -23.5 kcal/mol

GAGAAGCCGAAAGGCCTC (((..(((....))))))
Tm [1]: 37.4 °C | folding enthalpy [2]: -12.7 kcal/mol

GAGAAGGCGAAAGCCCTC (((..(((....))))))
Tm [1]: 37.2 °C | folding enthalpy [2]: -10.5 kcal/mol

GAGAATGGAAACATTCTC (((((((....)))))))
Tm [1]: 54.7 °C | folding enthalpy [2]: -40.6 kcal/mol

GAGAATGGAAACGTTCTC (((((.(....).)))))
Tm [1]: 42.9 °C | folding enthalpy [2]: -33.9 kcal/mol

GAGACACCGAAAGGTCTC (((..(((....))))))
Tm [1]: 42.2 °C | folding enthalpy [2]: -20.4 kcal/mol

GAGACACGAAAGTGCTC (((.(((....))))))
Tm [1]: 44.6 °C | folding enthalpy [2]: -16.6 kcal/mol

GAGACCGAAAGGTCACTC ((((((....)))..)))
Tm [1]: 55.1 °C | folding enthalpy [2]: -13.8 kcal/mol

GAGACCGAAAGGTGTCTC ((((((....)))..)))
Tm [1]: 51.9 °C | folding enthalpy [2]: -24 kcal/mol

GAGACCGAAAGGTTCTC ((((((....))).)))
Tm [1]: 54.2 °C | folding enthalpy [2]: -22.3 kcal/mol

GAGACGAAAGTCTC (((((....)))))
Tm [1]: 67.1 °C | folding enthalpy [2]: -23.1 kcal/mol

GAGACGGGAAACCGTCCC (.(((((....))))).)
Tm [1]: 43.8 °C | folding enthalpy [2]: -11.5 kcal/mol

GAGACGGGAAACTGTCTC (((((.(....).)))))
Tm [1]: 51.5 °C | folding enthalpy [2]: -41.1 kcal/mol

GAGACTGAAAAGTCTC ((((((....))))))
Tm [1]: 57.5 °C | folding enthalpy [2]: -35.9 kcal/mol

GAGACTGGAAACAGTTTC ((.((((....)))).))
Tm [1]: 38.8 °C | folding enthalpy [2]: -29.6 kcal/mol

GAGAGACCGAAAGGTCTC (((..(((....))))))
Tm [1]: 62.5 °C | folding enthalpy [2]: -9.65 kcal/mol

GAGAGACGAAAGTCACTC (((.(((....))).)))
Tm [1]: 51.3 °C | folding enthalpy [2]: -35.1 kcal/mol

GAGAGCCGAAAGGCACTC (((.(((....))).)))
Tm [1]: 61.1 °C | folding enthalpy [2]: -20.2 kcal/mol

GAGAGCGGAAACGCTCCC (.(((((....))))).)
Tm [1]: 46.1 °C | folding enthalpy [2]: -9.72 kcal/mol

GAGAGGCGAAAGCCCTC (((.(((....))))))
Tm [1]: 55.7 °C | folding enthalpy [2]: -14.2 kcal/mol

GAGAGTGGAAACACTCTC (((((((....)))))))
Tm [1]: 61.5 °C | folding enthalpy [2]: -41.2 kcal/mol

GAGATACGAAAGTACCTC (((.(((....))).)))
Tm [1]: 41.5 °C | folding enthalpy [2]: -31.3 kcal/mol

GAGATGAAAATCTC (((((....)))))
Tm [1]: 44 °C | folding enthalpy [2]: -22.2 kcal/mol

GAGATGACGAAAGTCCTC (((..(((....))))))
Tm [1]: 30 °C | folding enthalpy [2]: -11.7 kcal/mol

GAGATGCGAAAGCAACTC (((.(((....))).)))
Tm [1]: 53.9 °C | folding enthalpy [2]: -23 kcal/mol

GAGATGGAAACATCTC ((((((....))))))
Tm [1]: 53.5 °C | folding enthalpy [2]: -37 kcal/mol

GAGATGGGAAACTGTCTC ((((..(....)..))))
Tm [1]: 33.2 °C | folding enthalpy [2]: -21.5 kcal/mol

GAGATTGAAAAATCTC ((((((....))))))
Tm [1]: 47.9 °C | folding enthalpy [2]: -33.8 kcal/mol

GAGATTGCGAAAGCACTC (((..(((....))))))
Tm [1]: 29.5 °C | folding enthalpy [2]: -11.3 kcal/mol

GAGATTGGAAACAATTTC ((.((((....)))).))
Tm [1]: 32.4 °C | folding enthalpy [2]: -17.9 kcal/mol

GAGCAAGGAAACTCGCTC ((((.((....)).))))
Tm [1]: 40.6 °C | folding enthalpy [2]: -30.8 kcal/mol

GAGCACCCGAAAGGGCTC (((..(((....))))))
Tm [1]: 48.6 °C | folding enthalpy [2]: -26.7 kcal/mol

GAGCACCGAAAGGTTCTC (((.(((....))).)))
Tm [1]: 45.8 °C | folding enthalpy [2]: -27.6 kcal/mol

GAGCACGAAAGTGCACTC ((((((....)))..)))
Tm [1]: 58 °C | folding enthalpy [2]: -11.9 kcal/mol

GAGCACGAAAGTGCCTC ((((((....))).)))
Tm [1]: 51.2 °C | folding enthalpy [2]: -10.4 kcal/mol

GAGCACGAAAGTGCGCTC ((((((....)))..)))
Tm [1]: 67.2 °C | folding enthalpy [2]: -12.5 kcal/mol

GAGCACGAAAGTGGCCTC ((((((....)))..)))
Tm [1]: 42 °C | folding enthalpy [2]: -14 kcal/mol

GAGCACGAAAGTGGGCTC ((((((....)))..)))
Tm [1]: 54.7 °C | folding enthalpy [2]: -23.5 kcal/mol

GAGCACGAAAGTGTCTC ((((((....))).)))
Tm [1]: 53.2 °C | folding enthalpy [2]: -23.3 kcal/mol

GAGCACGAAAGTGTTCTC ((((((....)))..)))
Tm [1]: 52.1 °C | folding enthalpy [2]: -25.5 kcal/mol

GAGCACGCGAAAGCGCTC (((..(((....))))))
Tm [1]: 47.6 °C | folding enthalpy [2]: -12.8 kcal/mol

GAGCACGGAAACGTGTTC ((.((((....)))).))
Tm [1]: 51.6 °C | folding enthalpy [2]: -26.2 kcal/mol

GAGCAGCGAAAGCTACTC (((.(((....))).)))
Tm [1]: 49.6 °C | folding enthalpy [2]: -22.3 kcal/mol

GAGCAGCGAAAGCTTCTC (((.(((....))).)))
Tm [1]: 43.2 °C | folding enthalpy [2]: -24.7 kcal/mol

GAGCAGGAAACTGCTC ((((((....))))))
Tm [1]: 62.3 °C | folding enthalpy [2]: -37.8 kcal/mol

GAGCAGGGAAACCTGTTC ((.((((....)))).))
Tm [1]: 46 °C | folding enthalpy [2]: -24.1 kcal/mol

GAGCATCCGAAAGGACTC (((..(((....))))))
Tm [1]: 27.5 °C | folding enthalpy [2]: -10.8 kcal/mol

GAGCATGGAAACATGTTC ((.((((....)))).))
Tm [1]: 42.8 °C | folding enthalpy [2]: -25.6 kcal/mol

GAGCCAGGAAACCAGCTC ((((..(....)..))))
Tm [1]: 34.9 °C | folding enthalpy [2]: -24.6 kcal/mol

GAGCCAGGAAACCGGCTC (((((.(....).)))))
Tm [1]: 56.6 °C | folding enthalpy [2]: -37.5 kcal/mol

GAGCCCGAAAGGGACCTC ((((((....)))..)))
Tm [1]: 45 °C | folding enthalpy [2]: -15.6 kcal/mol

GAGCCCGAAAGGGAGCTC ((((((....)))..)))
Tm [1]: 55.6 °C | folding enthalpy [2]: -20 kcal/mol

GAGCCCGGAAACGGACCC (.(.(((....))).).)
Tm [1]: 25.7 °C | folding enthalpy [2]: -11.2 kcal/mol

GAGCCCGGAAACGGGCCC (.(((((....))))).)
Tm [1]: 49.7 °C | folding enthalpy [2]: -7.26 kcal/mol

GAGCCGGGAAACCGACCC (.(.(((....))).).)
Tm [1]: 30.1 °C | folding enthalpy [2]: -13.9 kcal/mol

GAGCCGGGAAACCGGTTC ((.((((....)))).))
Tm [1]: 55 °C | folding enthalpy [2]: -34.5 kcal/mol

GAGCCTGGAAACAGGTTC ((.((((....)))).))
Tm [1]: 49.5 °C | folding enthalpy [2]: -27.2 kcal/mol

GAGCGAACGAAAGTTCTC (((..(((....))))))
Tm [1]: 27.4 °C | folding enthalpy [2]: -9.38 kcal/mol

GAGCGAGAAATCGCTC ((((((....))))))
Tm [1]: 67.4 °C | folding enthalpy [2]: -30.4 kcal/mol

GAGCGAGCGAAAGCTCTC (((..(((....))))))
Tm [1]: 35.5 °C | folding enthalpy [2]: -8.27 kcal/mol

GAGCGCGAAAGCGAACTC ((((((....)))..)))
Tm [1]: 49 °C | folding enthalpy [2]: -15.2 kcal/mol

GAGCGCGAAAGCGCACTC ((((((....)))..)))
Tm [1]: 60.4 °C | folding enthalpy [2]: -10 kcal/mol

GAGCGCGAAAGCGCCTC ((((((....))).)))
Tm [1]: 58.1 °C | folding enthalpy [2]: -7.59 kcal/mol

GAGCGCGGAAACGCGTTC ((.((((....)))).))
Tm [1]: 57.4 °C | folding enthalpy [2]: -16.9 kcal/mol

GAGCGGCGAAAGCCCCTC (((.(((....))).)))
Tm [1]: 46.7 °C | folding enthalpy [2]: -14.1 kcal/mol

GAGCGGCGAAAGCCCTC (((.(((....))))))
Tm [1]: 53 °C | folding enthalpy [2]: -16.1 kcal/mol

GAGCTACCGAAAGGTCTC (((..(((....))))))
Tm [1]: 27.6 °C | folding enthalpy [2]: -13.5 kcal/mol
